Laboratory results taken from ChEMBL document CHEMBL2062453, “Lead optimization through VLAK protocol: new annelated pyrrolo-pyrimidine derivatives as antitumor agents” (2012).

Assays:
Assay type in all cases: functional
TK-10 = assay: Cytotoxicity against human TK10 cells assessed as cell growth at 10 uM after 48 hrs by SRB assay relative to control; details: TK-10, 48 h, read-out: Activity
In short: (§1)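 NCI single-dose primary screen across about 60 human tumour lines. Each line was inoculated and preincubated on microtiter plates, then exposed to one concentration of agent for 48 h. Growth is reported as percent growth (G%) of treated cells versus untreated control cells.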

MOLT-4 = assay: Cytotoxicity against human MOLT4 cells assessed as cell growth at 10 uM after 48 hrs by SRB assay relative to control; details: MOLT-4, 48 h, read-out: Activity
PC-3 = assay: Cytotoxicity against human PC3 cells assessed as cell growth at 10 uM after 48 hrs by SRB assay relative to control; details: PC-3, 48 h, read-out: Activity
NCI-H460 = assay: Cytotoxicity against human NCI-H460 cells assessed as cell growth at 10 uM after 48 hrs by SRB assay relative to control; details: NCI-H460, 48 h, read-out: Activity
RXF 393 = assay: Cytotoxicity against human RXF393 cells assessed as cell growth at 10 uM after 48 hrs by SRB assay relative to control; details: RXF 393, 48 h, read-out: Activity
HCC 2998 = assay: Cytotoxicity against human HCC2998 cells assessed as cell growth at 10 uM after 48 hrs by SRB assay relative to control; details: HCC 2998, 48 h, read-out: Activity
In short: (§2)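 NCI primary screen of about 60 human tumour lines. Cells inoculated and preincubated, then a single test concentration added and cultures incubated 48 h. Result given as percent growth (G%) of treated versus untreated control cells.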

ACHN = assay: Cytotoxicity against human ACHN cells assessed as cell growth at 10 uM after 48 hrs by SRB assay relative to control; details: read-out: Activity; in short: as §2
MDA-MB-468 = assay: Cytotoxicity against human MDA-MB-468 cells assessed as cell growth at 10 uM after 48 hrs by SRB assay relative to control; details: MDA-MB-468, 48 h, read-out: Activity
U-251 = assay: Cytotoxicity against human U251 cells assessed as cell growth at 10 uM after 48 hrs by SRB assay relative to control; details: U-251, 48 h, read-out: Activity; in short: as §1
KM12 = assay: Cytotoxicity against human KM12 cells assessed as cell growth at 10 uM after 48 hrs by SRB assay relative to control; details: KM12, 48 h, read-out: Activity; in short: as §2
NCI-H226 = assay: Cytotoxicity against human NCI-H226 cells assessed as cell growth at 10 uM after 48 hrs by SRB assay relative to control; details: NCI-H226, 48 h, read-out: Activity
NCI-H322M = assay: Cytotoxicity against human NCI-H322M cells assessed as cell growth at 10 uM after 48 hrs by SRB assay relative to control; details: read-out: Activity
HCT-15 = assay: Cytotoxicity against human HCT15 cells assessed as cell growth at 10 uM after 48 hrs by SRB assay relative to control; details: HCT-15, 48 h, read-out: Activity; in short: as §2
SF-295 = assay: Cytotoxicity against human SF295 cells assessed as cell growth at 10 uM after 48 hrs by SRB assay relative to control; details: SF-295, 48 h, read-out: Activity
SK-MEL-28 = assay: Cytotoxicity against human SK-MEL-28 cells assessed as cell growth at 10 uM after 48 hrs by SRB assay relative to control; details: SK-MEL-28, 48 h, read-out: Activity
DU-145 = assay: Cytotoxicity against human DU145 cells assessed as cell growth at 10 uM after 48 hrs by SRB assay relative to control; details: DU-145, 48 h, read-out: Activity; in short: as §2
SK-OV-3 = assay: Cytotoxicity against human SKOV3 cells assessed as cell growth at 10 uM after 48 hrs by SRB assay relative to control; details: SK-OV-3, 48 h, read-out: Activity
A498 = assay: Cytotoxicity against human A498 cells assessed as cell growth at 10 uM after 48 hrs by SRB assay relative to control; details: A498, 48 h, read-out: Activity; in short: as §2
SF-268 = assay: Cytotoxicity against human SF268 cells assessed as cell growth at 10 uM after 48 hrs by SRB assay relative to control; details: SF-268, 48 h, read-out: Activity
HCT-116 = assay: Cytotoxicity against human HCT116 cells assessed as cell growth at 10 uM after 48 hrs by SRB assay relative to control; details: HCT-116, 48 h, read-out: Activity; in short: as §2
UO-31 = assay: Cytotoxicity against human UO31 cells assessed as cell growth at 10 uM after 48 hrs by SRB assay relative to control; details: UO-31, 48 h, read-out: Activity; in short: as §1
SR = assay: Cytotoxicity against human SR cells assessed as cell growth at 10 uM after 48 hrs by SRB assay relative to control; details: read-out: Activity; in short: as §1
SK-MEL-2 = assay: Cytotoxicity against human SK-MEL-2 cells assessed as cell growth at 10 uM after 48 hrs by SRB assay relative to control; details: SK-MEL-2, 48 h, read-out: Activity
A549 = assay: Cytotoxicity against human A549 cells assessed as cell growth at 10 uM after 48 hrs by SRB assay relative to control; details: A549, 48 h, read-out: Activity; in short: as §2
SF-539 = assay: Cytotoxicity against human SF539 cells assessed as cell growth at 10 uM after 48 hrs by SRB assay relative to control; details: SF-539, 48 h, read-out: Activity
SNB-75 = assay: Cytotoxicity against human SNB75 cells assessed as cell growth at 10 uM after 48 hrs by SRB assay relative to control; details: SNB-75, 48 h, read-out: Activity
EKVX = assay: Cytotoxicity against human EKVX cells assessed as cell growth at 10 uM after 48 hrs by SRB assay relative to control; details: read-out: Activity; in short: as §2
MDA-MB-231 = assay: Cytotoxicity against human MDA-MB-231 cells assessed as cell growth at 10 uM after 48 hrs by SRB assay relative to control; details: MDA-MB-231, 48 h, read-out: Activity; in short: as §2
OVCAR-5 = assay: Cytotoxicity against human OVCAR5 cells assessed as cell growth at 10 uM after 48 hrs by SRB assay relative to control; details: OVCAR-5, 48 h, read-out: Activity
OVCAR-4 = assay: Cytotoxicity against human OVCAR4 cells assessed as cell growth at 10 uM after 48 hrs by SRB assay relative to control; details: OVCAR-4, 48 h, read-out: Activity
MCF7 = assay: Cytotoxicity against human MCF7 cells assessed as cell growth at 10 uM after 48 hrs by SRB assay relative to control; details: MCF7, 48 h, read-out: Activity; in short: as §2
LOX IMVI = assay: Cytotoxicity against human LOXIMVI cells assessed as cell growth at 10 uM after 48 hrs by SRB assay relative to control; details: read-out: Activity; in short: as §2
NCI/ADR-RES = assay: Cytotoxicity against human NCI/ADR-RES cells assessed as cell growth at 10 uM after 48 hrs by SRB assay relative to control; details: read-out: Activity

## CCOC(=O)CCCn1c2c(c(C)c1-c1ccccc1)C1=NC(=O)CN1C(SC)=N2
TK-10
  growth at 10 µM: 123%
MOLT-4
  growth at 10 µM: 77%
PC-3
  growth at 10 µM: 93%
NCI-H460
  growth at 10 µM: 94%
RXF 393
  growth at 10 µM: 108%
HCC 2998
  growth at 10 µM: 127%
ACHN
  growth at 10 µM: 112%
MDA-MB-468
  growth at 10 µM: 87%
U-251
  growth at 10 µM: 102%
KM12
  growth at 10 µM: 96%
NCI-H226
  growth at 10 µM: 110%
NCI-H322M
  growth at 10 µM: 108%
HCT-15
  growth at 10 µM: 114%
SF-295
  growth at 10 µM: 98%
SK-MEL-28
  growth at 10 µM: 100%
DU-145
  growth at 10 µM: 109%
SK-OV-3
  growth at 10 µM: 123%
A498
  growth at 10 µM: 118%
SF-268
  growth at 10 µM: 105%
HCT-116
  growth at 10 µM: 112%
UO-31
  growth at 10 µM: 85%
SR
  growth at 10 µM: 94%
SK-MEL-2
  growth at 10 µM: 114%
A549
  growth at 10 µM: 108%
SF-539
  growth at 10 µM: 84%
SNB-75
  growth at 10 µM: 80%
EKVX
  growth at 10 µM: 97%
MDA-MB-231
  growth at 10 µM: 130%
OVCAR-5
  growth at 10 µM: 111%
OVCAR-4
  growth at 10 µM: 94%
MCF7
  growth at 10 µM: 84%
LOX IMVI
  growth at 10 µM: 93%
NCI/ADR-RES
  growth at 10 µM: 95%
